How the values were obtained:
Format in all cases: functional
[1] = system: Anopheles stephensi; test: Insecticidal activity against Anopheles stephensi second instar larvae assessed as mortality at 0.2 mM after 24 hrs by microscopic analysis relative to control
Method in brief: (§1)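 Second instar larvae of Ae. aegypti and An. stephensi were exposed to compounds added directly to the culture media, with DMSO as the vehicle control. Larval mortality was scored 24 h later and reported as mean with SEM, with statistical testing against control.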

[2] = system: Aedes aegypti; test: Insecticidal activity against Aedes aegypti assessed as ovarian follicle size at 0.7 mM administered 1 hr post human blood-meal measured after 47 hrs (reference value: 482.6+/-4.8 um)
[3] = system: Aedes aegypti; test: Insecticidal activity against Aedes aegypti second instar larvae assessed as mortality at 0.2 mM after 24 hrs by microscopic analysis relative to control; method in brief: as §1
[4] = Selectivity ratio of mortality against Anopheles stephensi second instar larvae to mortality against Aedes aegypti second instar larvae
[5] = system: Anopheles stephensi; test: Insecticidal activity against Anopheles stephensi second instar larvae assessed as mortality after 24 hrs by microscopic analysis relative to control; method in brief: as §1
[6] = system: Aedes aegypti; test: Insecticidal activity against Aedes aegypti second instar larvae assessed as mortality after 24 hrs by microscopic analysis relative to control; method in brief: as §1

Row | Structure (SMILES) | Activity [1] [%] | Activity [2] [um] | Activity [3] [%] | Ratio [4] | LC50 [5] [µM] | LC50 [6] [µM]
1 | Fc1cc(F)c2c(c1)[C@H]1C=CC[C@H]1[C@@H](c1cccnc1)N2 | 0 | 408.2 | 4.7 | – | – | –
2 | Fc1cc(F)c2c(c1)[C@@H]1C=CC[C@@H]1[C@H](c1cccnc1)N2 | 83.4 | 270 | 18.1 | 5 | – | –
3 | Fc1cc(F)c2c(c1)[C@H]1C=CC[C@H]1[C@H](c1cccnc1)N2 | 0 | 433.6 | 1.5 | – | – | –
4 | Fc1cc(F)c2c(c1)[C@@H]1C=CC[C@@H]1[C@@H](c1cccnc1)N2 | 57.5 | 407.7 | 12.3 | 5 | – | –
5 | Fc1cc(F)c2c(c1)[C@@H]1C=CC[C@@H]1[C@H](c1ccccc1)N2 | 0 | 235.1 | 0 | – | – | –
6 | Fc1cc(F)c2c(c1)[C@@H]1C=CC[C@@H]1C(c1cccnc1)N2 (mixture of isomers) | – | 291.8 | – | – | – | –
7 | Fc1cc(C(F)(F)F)cc2c1NC(c1cccnc1)[C@H]1CC=C[C@@H]21 (mixture of isomers) | 0 | 315 | 5.3 | – | – | –
8 | CN1c2c(F)cc(F)cc2[C@@H]2C=CC[C@@H]2[C@@H]1c1cccnc1 (racemic) | 100 | 416.3 | 96.2 | – | 100 | 100
9 | Fc1ccc2c(c1)[C@@H]1C=CC[C@@H]1[C@H](c1cccnc1)N2 (racemic) | 0 | 343.8 | 0 | – | – | –
10 | CC(=O)N1c2c(F)cc(F)cc2[C@@H]2C=CC[C@@H]2[C@@H]1c1cccnc1 (racemic) | 0 | 442.7 | 1.7 | – | – | –
11 | Fc1cccc2c1N[C@@H](c1cccnc1)[C@H]1CC=C[C@@H]21 (racemic) | 100 | 312.1 | 91.4 | – | 200 | 200
12 | Fc1cc(F)c2c(c1)[C@@H]1C=CC[C@@H]1[C@H](c1cncs1)N2 (racemic) | 37.6 | 330.8 | 0 | 5 | – | –
13 | CC(C)(C)[C@@H]1Nc2c(F)cc(F)cc2[C@@H]2C=CC[C@H]12 (racemic) | 86.4 | 326.2 | 15.4 | 5 | – | –
14 | Fc1cc(F)c2c(c1)[C@@H]1C=CC[C@@H]1[C@H](c1ccccn1)N2 (racemic) | 100 | 287.5 | 100 | – | 100 | 100
15 | N#Cc1ccc([C@@H]2Nc3c(F)cc(F)cc3[C@@H]3C=CC[C@@H]32)cc1 (racemic) | 0 | 309.5 | 0 | – | – | –
16 | CC(=O)NCc1ccc([C@@H]2Nc3c(F)cc(F)cc3[C@@H]3C=CC[C@@H]32)cc1 (racemic) | 0 | 375.4 | 0 | – | – | –
17 | NCc1ccc([C@@H]2Nc3c(F)cc(F)cc3[C@@H]3C=CC[C@@H]32)cc1 (racemic) | 81.7 | 301.5 | 91.7 | – | 100 | 200
18 | Fc1cc(F)c2c(c1)[C@@H]1C=CC[C@@H]1[C@H](c1ccc(C(F)(F)F)cc1)N2 (racemic) | 0 | 230.4 | 5.9 | – | – | –
19 | CN1CCC(NCc2ccc([C@@H]3Nc4c(F)cc(F)cc4[C@@H]4C=CC[C@@H]43)cc2)CC1 (racemic) | 100 | 275.3 | 100 | – | 50 | 50
20 | CCCCCCCNCc1ccc([C@@H]2Nc3c(F)cc(F)cc3[C@@H]3C=CC[C@@H]32)cc1 (racemic) | 0 | 243.4 | 0 | – | – | –
21 | Fc1cc(F)c2c(c1)[C@@H]1C=CC[C@@H]1[C@H](c1ccc(CNCc3ccc4ccccc4c3)cc1)N2 (racemic) | 0 | 255.9 | 0 | – | – | –
22 | Fc1cc(F)c2c(c1)[C@@H]1C=CC[C@@H]1[C@H](c1ccc(CNCc3ccc(C(F)(F)F)cc3)cc1)N2 (racemic) | 0 | 297.5 | 0 | – | – | –
